Assay results from different studies.
Protocols differ between the studies behind these lines.
Target: Casein kinase II subunit alpha (CSNK2A1, Homo sapiens, UniProt P68400)

Structure (SMILES) | test | setting | remaining binding [%]
Cc1cnc(Nc2ccc(C(=O)N3CCC(N4CCCC4)CC3)cc2)nc1-c1cc2ccccc2s1 | binding, competition with immobilised ligand | 1 µM | 0.5
O=C1NC(c2ccccn2)Sc2ccccc21 (centres unmarked) | cell-free assay, competition with immobilised ligand | 1 µM | 61
O=C(c1ccc(Nc2nccc(-c3cc4ccccc4s3)n2)cc1)N1CCC(N2CCCC2)CC1 | binding, competition with immobilised ligand | 1 µM | 23
CN(C)c1ncc(F)c(-c2cnn3ncccc23)n1 | binding | 1 µM | 100
CC(=O)c1c(NS(C)(=O)=O)c2cc(-c3ccc(Cl)cc3)c(-c3ccc(Cl)cc3Cl)nc2n(C)c1=O | cell-free assay, competition with immobilised ligand | 1 µM | 92
O=C(Nc1c[nH]nc1C(=O)NC1CCNCC1)c1cc(F)cc(F)c1 | binding, competition with immobilised ligand | 1 µM | 100
C=CC(=O)N1CCC(C(=O)NCC(=O)N2CCN(c3nc(-c4cnc(N)nc4C(F)F)nc(N4CCOCC4)n3)CC2)CC1 | binding, competition with immobilised ligand | 1 µM | 75
c1cncc(-c2cccc(Nc3nccc(NC4CCCCC4)n3)c2)c1 | binding, competition with immobilised ligand | 10 µM | 72
COc1ccnn2ncc(-c3ccnc(N(C)C)n3)c12 | binding | 1 µM | 74
Cc1cc(-n2nc(Cc3cc(F)cc(C(F)(F)F)c3)nc2C)ccc1C(N)=O | cell-free assay, competition with immobilised ligand | 1 µM | 100
N[C@H]1CCN(c2nccc(-c3cnn4ncccc34)n2)C1 | binding | 1 µM | 89
CN(C(=O)c1ccccc1)c1cc(N(C)c2ccc3c(c2)CCc2ccc(C(=O)NCCN4CCOCC4)cc2C3=O)ccc1F | cell-free assay, competition with immobilised ligand | 1 µM | 100
C[C@@H]1CCN(c2nccc(-c3cnn4ncccc34)n2)C1 | binding | 1 µM | 89
CC(=O)N1CCC(c2ccc(C(=O)NC(=N)N)cc2C(F)(F)F)CC1 | cell-free assay, competition with immobilised ligand | 1 µM | 95
O=C(c1ccc(Nc2ncc(Cl)c(-c3ccc(Cl)s3)n2)cc1)N1CCC(N2CCCC2)CC1 | binding, competition with immobilised ligand | 1 µM | 0.9
COc1ncc2cc3ccccc3nc2c1C#N | cell-free assay, competition with immobilised ligand | 5 µM | 92
CN(CCCC(F)(F)F)c1nccc(-c2cnn3ncccc23)n1 | binding | 1 µM | 66
CCC(=O)N[C@H]1CC[C@@H](C(=O)N(C)c2ccc(-c3nc4ccccc4o3)cc2)C1 | cell-free assay, competition with immobilised ligand | 1 µM | 74
COc1cnc(Nc2cccc(S(N)(=O)=O)c2)nc1N1CCN(c2ccccc2)C(=O)C1 | binding, competition with immobilised ligand | 1 µM | 68
c1cnn2ncc(-c3ccnc(N4CCC45COC5)n3)c2c1 | binding | 1 µM | 40
